Screening data deposited in PubChem by The Scripps Research Institute Molecular Screening Center.
PAFAH2 FP inh: PAFAH2 (human) inhibition; Q99487; recombinant PAFAH2, FP-rhodamine activity probe, fluorescence polarization; inhibition, % at 3.39 µM; 340,000 tested, 0.99% active;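 active = inhibition above the mean over all tested compounds plus 3 SD, cut at about 30% in these data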;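 note: inhibitors block probe labeling of enzyme so polarization drops; 0% = enzyme with DMSO and 100% = wells lacking PAFAH2 protein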
PAFAH1B2 FP inh: blocks human PAF acetylhydrolase 1b catalytic subunit 2; 340,000 tested, 1.2% active; P68402; recombinant PAFAH1B2, FP-rhodamine activity probe, fluorescence polarization; inhibition, % at 3.39 µM;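 active = inhibition above the mean of all tested compounds plus 3 SD, cut at about 24% in these data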;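 note: 0% = enzyme with DMSO and 100% = wells lacking PAFAH1B2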
PAFAH1B3 inh: inhibitors of human PAFAH1B3 | Q15102 | recombinant PAFAH1B3, FP-rhodamine probe, fluorescence polarization | inhibition, % at 3.39 µM | 340,000 tested, 0.28% active | AID 492972;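 active = inhibition above the screen-wide average of all tested compounds plus 3 SD, cut at about 25% in these data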;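 note: 0% = enzyme with DMSO only and 100% = wells lacking PAFAH1B3 protein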
Target sequence (Q15102 whole entry, looked up): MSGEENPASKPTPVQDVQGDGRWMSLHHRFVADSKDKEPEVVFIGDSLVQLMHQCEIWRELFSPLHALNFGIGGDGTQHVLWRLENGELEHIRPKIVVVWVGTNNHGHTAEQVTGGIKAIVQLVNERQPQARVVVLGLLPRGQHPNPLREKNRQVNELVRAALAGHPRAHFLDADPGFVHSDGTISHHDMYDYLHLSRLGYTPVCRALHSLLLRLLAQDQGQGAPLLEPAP
pPAFAH FP inh: pPAFAH (human) enzyme inhibition | inhibition, % at 3.39 µM | Q13093 | recombinant pPAFAH, FP-rhodamine probe fluorescence polarization | 330,000 tested, 1.5% active | AID 463082;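 active = inhibition above the mean inhibition across the screen plus 3 SD, cut at about 25% in these data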;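 note: inhibitors block binding of the rhodamine activity-based probe so polarization drops; 0% = enzyme with DMSO and 100% = wells lacking pPAFAH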
ASAP1 GAP inh: blocks human ASAP1-stimulated Arf1 GTP hydrolysis; AID 624377; inhibition, % at 16.5 µM; Q9ULH1; GDP FP detection; 360,000 tested, 0.19% active; in the data active = inhibition above about 25%;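 note: 0% = vehicle with enzyme and substrate and 100% = no enzyme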
Target sequence (Q9ULH1 325-724 limits assumed): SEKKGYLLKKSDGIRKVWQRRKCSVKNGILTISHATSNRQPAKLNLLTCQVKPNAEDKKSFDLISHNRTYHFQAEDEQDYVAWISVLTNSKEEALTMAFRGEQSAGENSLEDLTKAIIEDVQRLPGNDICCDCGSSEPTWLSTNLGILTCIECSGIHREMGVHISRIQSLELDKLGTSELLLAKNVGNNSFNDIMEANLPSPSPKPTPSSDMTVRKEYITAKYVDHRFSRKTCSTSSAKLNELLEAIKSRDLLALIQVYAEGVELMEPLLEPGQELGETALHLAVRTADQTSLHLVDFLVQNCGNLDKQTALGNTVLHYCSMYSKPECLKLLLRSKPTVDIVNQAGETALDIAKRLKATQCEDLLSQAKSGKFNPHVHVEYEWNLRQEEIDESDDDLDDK
ARFGAP1 inhibitor: inhibits rat ARF GTPase activating protein 1; Q62848; Arfgap1-stimulated ARF1 GTP hydrolysis, GDP FP detection; inhibition, % at 16.5 µM; 360,000 tested, 0.26% active; AID 651572;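 active = inhibition above a per-plate limit, mean inhibition of low control wells plus 3 SD, cut at about 25% in these data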;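 note: 0% = DMSO wells with enzyme and 100% = wells lacking Arfgap1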
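Material: rat Arfgap1 GAP domain (His6, aa 1-136), purified enzyme. Also added: human ARF1(Δ1-17)-GTP substrate. Compound dosing: 16.5 µM single point, 1.26% DMSO. Timing: enzyme reaction 120 min at 25 °C after 20 min preincubation. Signal: GDP detection by fluorescence polarization. Read-out basis: percent inhibition of GAP-stimulated GDP formation, scaled between DMSO and no-Arfgap1 medians.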
Numbers without * were called inactive; . = no result shown. Rows were chosen to be rich in hits. Some 2.8% of all compounds tested hit in one or more screens of this group.

SMILES	PAFAH2 FP inh	PAFAH1B2 FP inh	PAFAH1B3 inh	pPAFAH FP inh	ASAP1 GAP inh	ARFGAP1 inhibitor
CC(=O)Nc1ccc(Nc2nc3ccccc3nc2NS(=O)(=O)c2ccc(Cl)c([N+](=O)[O-])c2)cc1	52*	23	31*	.	5	20
O=C(Cn1cc(COc2c(F)c(F)c(Br)c(F)c2F)nn1)c1ccc(O)cc1	-3	7	3	.	14	-6
Oc1ccc(F)c(CN2CCN(c3ncc(Cc4ccccc4)cn3)CC2)c1	.	.	.	.	-3	12
CC(C)(C)c1ccc(CNC(=O)C2CCCN2C(=O)Nc2ccccc2)cc1 (stereo unspecified)	3	25*	-1	-2	0	-1
C[C@@H]1CCCCO[C@@H](CN(C)C(=O)Nc2ccc3c(c2)OCO3)[C@@H](C)CN([C@H](C)CO)C(=O)c2cc(N(C)C)ccc2O1	.	.	.	.	9	6
Cc1cc2nc(CN(C)C(=O)C3CCC(=O)N(C4CCCC4)C3)[nH]c2cc1C (stereo unspecified)	.	.	.	.	-18	-3
O=[N+]([O-])c1ccc(Cl)c(-c2ccc(/C=N/c3c(-c4ccco4)nc4ccccn34)o2)c1	2	3	-5	11	5	-1
CCn1c2ccccc2c2cc(NC(=O)COC(=O)c3ccccc3F)ccc21	2	-1	6	15	6	1
Nc1cc(N)nc(SCC(=O)NCC(=O)Nc2ccc(F)c(F)c2F)n1	4	1	5	-2	-4	0
Cc1ccc(CC(=O)OCC(=O)NC2CCCC(C)C2C)cc1C (stereo unspecified)	39*	4	10	29*	0	4
COC(=O)[C@]12CCCCC=C1N(CCC1=CCCCC1)C(=O)[C@H](CC(=O)NCCc1ccccc1OC)C2	.	.	.	.	-15	6
O=S(=O)(NN=Cc1ccc(O)cc1O)c1cc(Cl)c(Cl)cc1Cl	-1	2	0	.	8	4
COC(=O)C(CC(C)C)NC(=O)CSc1nc(-c2ccccc2)c(C#N)c(=O)[nH]1 (stereo unspecified)	3	9	6	5	13	6
O=C(Nc1ccc(S(=O)(=O)Nc2nccs2)cc1)c1nn(-c2ccc(F)cc2)ccc1=O	24	1	7	26*	10	4
COc1ccc(CCN(C)Cc2c(O)ccc3cc(Br)ccc23)cc1OC	-2	36*	9	11	6	3
OC(Cc1ccncc1)c1ccccc1Cl (stereo unspecified)	3	4	5	.	2	3
CC(Oc1ccc2c(-c3ccccc3)cc(=O)oc2c1)C(=O)NC(Cc1c[nH]c2ccc(O)cc12)C(=O)O (stereo unspecified)	-2	71*	7	15	-17	3
COc1ccc(NC(=O)COC(=O)c2c3c(nc4ccccc24)CCCC3)cc1	-6	2	6	0	-15	24
O=C(/C=C\c1ccco1)NC(=S)Nc1ccccc1O	-2	1	6	33*	8	-15
O=S(=O)(NC1C2CC3CC(C2)CC1C3)c1ccccc1 (stereo unspecified)	8	26*	5	2	9	8
Cc1ccc(C(C[N+](=O)[O-])c2c(-c3ccccc3O)[nH][nH]c2=O)cc1 (stereo unspecified)	11	25*	2	3	-9	6
CCC(C)(C)C1CCC2(CC1)NC(=O)N(CC(=O)N1CCN(c3ccccc3OC)CC1)C2=O (stereo unspecified)	.	.	.	.	-21	-2
O=C(Cc1ccc(S(=O)(=O)N2CCOCC2)s1)Nc1ccc(S(=O)(=O)N2CCCCC2)cc1	5	0	-9	21	.	.
O=[N+]([O-])c1cc(-c2cnc3ccccc3n2)ccc1Oc1ccc(Br)cc1	-7	54*	2	5	7	2
C[C@H](NC(=O)c1nc[nH]c1C(=O)N(C)CCO)c1ccccc1	.	.	.	.	-8	-9
SMILES	PAFAH2 FP inh	PAFAH1B2 FP inh	PAFAH1B3 inh	pPAFAH FP inh	ASAP1 GAP inh	ARFGAP1 inhibitor
Nc1c(C(=O)Nc2ccccc2F)sc2nc(-c3ccco3)ccc12	24	-3	3	31*	5	-5
N=C1C(c2nc3ccccc3s2)=C(O)CN1Cc1ccccc1	4	0	12	4	-4	9
Cc1noc(NS(=O)(=O)c2ccc(NC(=O)CC34CC5CC(CC(Br)(C5)C3)C4)cc2)c1C	10	33*	5	-5	14	4
COc1ccc(NC(=S)NC(=O)/C=C/c2ccco2)c(OC)c1	4	-1	-4	18	-10	13
COC(=O)/C=C/c1c(C)nc(NCc2ccccc2)nc1Cl	4	6	10	5	-1	-21
CCOC(=O)C/C(C)=N\Nc1nc(-c2ccccc2)cs1	3	1	4	26*	8	-6
O=C(CSc1n[nH]c(=O)n1C1CC1)Nc1ccccc1	-3	5	-6	3	2	12
COc1ccc(/C=C2\Oc3cc(OCC(=O)N4CCC(C(=O)O)CC4)ccc3C2=O)c(OC)c1	3	2	0	2	.	.
Oc1ccc2ccccc2c1-c1sc(Nc2ccccc2)n[n+]1-c1ccc(F)cc1	-6	-5	9	3	13	11
CC(C(=O)Nc1ccccc1-c1ccccc1)N1CCN(S(=O)(=O)c2ccccc2)CC1 (stereo unspecified)	-3	31*	11	0	-17	-6
Nc1ccc2nc(-c3ccccc3)c(-c3ccccc3)nc2c1	9	14	9	27*	-6	1
Cc1ccc(CNC(=O)Cn2cccc2C(=O)c2ccccc2C)cc1	1	27*	7	6	-7	0
O=c1c2cc(Br)ccc2[nH]c(=S)n1Cc1ccccc1	1	8	10	26*	-4	12
Cc1ccccc1NS(=O)(=O)c1ccc(C(=O)NCC(c2ccco2)N2CCCCC2)cc1 (stereo unspecified)	-1	6	-1	34*	2	1
O=c1ccc2[n+]([O-])c3ccc(O)cc3oc-2c1	155*	136*	149*	.	-100	-104
Cc1noc(C)c1C(=O)Nc1sc(C)c(-c2ccccc2)c1C#N	-3	9	2	3	1	-17
Nc1c(Cl)cc(-c2[nH]c3cc(C(=O)NCCO)ccc3c(=O)c2O)cc1Cl	-27	26*	36*	19	-1	8
COc1ccc(C(CC(=O)O)N2Cc3ccccc3C2=O)cc1OC (stereo unspecified)	4	9	15	4	-5	12
O=C(COc1ccc(S(=O)(=O)N2CCCC2)cc1)N1CCCC1	-1	4	7	31*	6	8
O=C(O)c1ccc2c(c1)C1C=CCC1C(c1ccncc1)N2 (stereo unspecified)	0	1	21	25*	6	-5
O=C(NCCc1ccc(Cl)cc1)c1ccc(=O)[nH]c1	-5	30*	-4	-5	1	8
CNC(=S)Nc1ccc(C23CC4CC(CC(C4)C2)C3)cc1	-2	21	1	3	-2	-2
